# Laboratory results reported in ChEMBL document CHEMBL1122794, “[(Arylcarbonyl)oxy]propanolamines. 1. Novel beta-blockers with ultrashort duration of action” (J Med Chem, 1984).
# What was measured:
# [1] = target: T1, Adrenergic receptor beta (Homo sapiens, UniProt P08588+P07550+P13945); test: In Vitro inhibition of the beta adrenergic receptor in guinea pig atria; assay type: tissue-based, Cavia porcellus; settings: target entry is the homologue from another species
# [2] = target: T1, Adrenergic receptor beta; test: In vitro blocking of beta adrenergic receptor in guinea pig trachea; assay type: tissue-based, Cavia porcellus; settings: target entry is the homologue from another species
# [3] = species on record: Canis familiaris; test: Time taken for 80% recovery at a dose of 182 microg (3-h infusion period); assay type: functional, organism-based; settings: Canis lupus familiaris
# [4] = species on record: Canis familiaris; test: Percent inhibition of isoproterenol induced tachycardia at a dose of 182 microg (3-h infusion period); assay type: functional, Canis lupus familiaris
# [5] = (§1) Selectivity determined by expression 10[pA2(atria) - pA2 (trachea)] in guinea pig; assay type: functional, Cavia porcellus
# [6] = T1/2 in canine blood; assay type: ADME, […], Canis lupus familiaris; settings: dog
# Outline: (§2)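 1 mL of solution containing 50 µg of compound was added to 1 mL of dog or human whole blood, or to 1 mL of 33% (w/v) canine liver homogenate. They were assayed by HPLC on a phenyl column with 60% acetonitrile/40% 0.05 M sodium phosphate (pH 6.6) and UV detection. Half-life was read graphically from concentration versus time.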
# [7] = t1/2 in canine liver; assay type: ADME, Canis lupus familiaris; settings: dog
# [8] = species on record: Canis familiaris; test: Percent inhibition of isoproterenol induced tachycardia at a dose of 27 microg (3-h infusion period); assay type: functional, Canis lupus familiaris
# [9] = species on record: Canis familiaris; test: Time taken for 80% recovery at a dose of 27 microg (3-h infusion period); assay type: functional, organism-based; settings: Canis lupus familiaris
# [10] = species on record: Canis familiaris; test: Time taken for 80% recovery at a dose of 172 microg (3-h infusion period); assay type: functional, organism-based; settings: Canis lupus familiaris
# [11] = as §1; assay type: functional, Cavia porcellus; remark: listed apart in the source
# Outline: (§3)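 Selectivity index calculated as 10^[pA2(atria) − pA2(trachea)] from pA2 values measured in isolated guinea pig atria and trachea. A minus sign denotes β2 selectivity.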
# [12] = species on record: Canis familiaris; test: Percent inhibition of isoproterenol induced tachycardia at a dose of 1 microg (3-h infusion period); assay type: functional, Canis lupus familiaris
# [13] = species on record: Canis familiaris; test: Time taken for 80% recovery at a dose of 1 microg (3-h infusion period); assay type: functional, organism-based; settings: Canis lupus familiaris
# [14] = Time in which 1/2 of the initial amount disappeared in human blood.; assay type: ADME, organism-based; outline: as §2
# [15] = species on record: Canis familiaris; test: Time taken for 80% recovery at a dose of 128 microg (3-h infusion period) / 85 kg min (40-min infusion model); assay type: functional, organism-based; settings: Canis lupus familiaris
# [16] = species on record: Canis familiaris; test: Percent inhibition of isoproterenol induced tachycardia at a dose of 128 microg (3-h infusion period) / 85 kg min (40-min infusion model); assay type: functional, Canis lupus familiaris
# [17] = species on record: Canis familiaris; test: Percent inhibition of isoproterenol induced tachycardia at a dose of 10 microg (3-h infusion period); assay type: functional, Canis lupus familiaris
# [18] = species on record: Canis familiaris; test: Time taken for 80% recovery at a dose of 10 microg (3-h infusion period); assay type: functional, organism-based; settings: Canis lupus familiaris
# [19] = species on record: Canis familiaris; test: Percent inhibition of isoproterenol induced tachycardia at a dose of 23 microg (3-h infusion period); assay type: functional, Canis lupus familiaris
# [20] = species on record: Canis familiaris; test: Time taken for 80% recovery at a dose of 23 microg (3-h infusion period); assay type: functional, organism-based; settings: Canis lupus familiaris
# [21] = target: T1, Adrenergic receptor beta; test: In vitro beta adrenergic receptor blocking in guinea pig trachea; assay type: tissue-based, Cavia porcellus; settings: target entry is the homologue from another species
# [22] = species on record: Canis familiaris; test: Percent inhibition of isoproterenol induced tachycardia at a dose of 1.1 microg (3-h infusion period); assay type: functional, Canis lupus familiaris
# [23] = species on record: Canis familiaris; test: Time taken for 80% recovery at a dose of 1.1 microg (3-h infusion period); assay type: functional, organism-based; settings: Canis lupus familiaris
# [24] = species on record: Canis familiaris; test: Percent inhibition of isoproterenol induced tachycardia at a dose of 57/122 microg (3-h infusion period); assay type: functional, Canis lupus familiaris
# [25] = species on record: Canis familiaris; test: Time taken for 80% recovery at a dose of 57/122 microg (3-h infusion period); assay type: functional, organism-based; settings: Canis lupus familiaris
# [26] = species on record: Canis familiaris; test: Percent inhibition of isoproterenol induced tachycardia at a dose of 1.3 microg (3-h infusion period); assay type: functional, Canis lupus familiaris
# [27] = Stability at pH 7.4 and 37 degree Celsius (after 18 h); assay type: physicochemical; settings: buffer
# Outline: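 Chemical stability was tested in pH 7.4 buffer at 37 °C. The percentage of parent compound remaining after 18 h of incubation was recorded.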
# [28] = species on record: Canis familiaris; test: Percent inhibition of isoproterenol induced tachycardia at a dose of 20 microg (3-h infusion period); assay type: functional, Canis lupus familiaris
# [29] = species on record: Canis familiaris; test: Time taken for 80% recovery at a dose of 20 microg (3-h infusion period); assay type: functional, organism-based; settings: Canis lupus familiaris
# [30] = species on record: Canis familiaris; test: Time taken for 80% recovery at a dose of 100 microg (3-h infusion period); assay type: functional, organism-based; settings: Canis lupus familiaris
# [31] = species on record: Canis familiaris; test: Percent inhibition of isoproterenol induced tachycardia at a dose of 100 microg (3-h infusion period); assay type: functional, Canis lupus familiaris
# [32] = species on record: Canis familiaris; test: Percent inhibition of isoproterenol induced tachycardia at a dose of 70 microg (3-h infusion period); assay type: functional, Canis lupus familiaris
# [33] = species on record: Canis familiaris; test: Time taken for 80% recovery at a dose of 70 microg (3-h infusion period); assay type: functional, organism-based; settings: Canis lupus familiaris
# Outline: (§4)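 After the infusion ended, the time to 80% recovery of the blockade was recorded as duration of action. The listed dose is the average amount infused per minute over the 3-h period, in µg/(kg min).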
# [34] = species on record: Canis familiaris; test: Time taken for 80% recovery at a dose of 15 microg (3-h infusion period); assay type: functional, organism-based; settings: Canis lupus familiaris
# [35] = species on record: Canis familiaris; test: Percent inhibition of isoproterenol induced tachycardia at a dose of 15 microg (3-h infusion period); assay type: functional, Canis lupus familiaris
# [36] = Time in which 1/2 of the initial amount disappeared in canine liver(106); assay type: ADME, […], Canis lupus familiaris; settings: dog; outline: as §2
# [37] = species on record: Canis familiaris; test: Time taken for 80% recovery at a dose of 106 microg (3-h infusion period); assay type: functional, organism-based; settings: Canis lupus familiaris
# [38] = species on record: Canis familiaris; test: Percent inhibition of isoproterenol induced tachycardia at a dose of 4 microg (3-h infusion period); assay type: functional, Canis lupus familiaris
# [39] = species on record: Canis familiaris; test: Time taken for 80% recovery at a dose of 4 microg (3-h infusion period); assay type: functional, organism-based; settings: Canis lupus familiaris
# [40] = species on record: Canis familiaris; test: Percent inhibition of isoproterenol induced tachycardia at a dose of 8 microg (3-h infusion period); assay type: functional, Canis lupus familiaris
# [41] = species on record: Canis familiaris; test: Time taken for 80% recovery at a dose of 8 microg (3-h infusion period); assay type: functional, organism-based; settings: Canis lupus familiaris; outline: as §4
# [42] = Time in which 1/2 of the initial amount disappeared in canine blood; assay type: ADME, […], Canis lupus familiaris; settings: dog; outline: as §2
# [43] = Time in which 1/2 of the initial amount disappeared in canine liver; assay type: ADME, […], Canis lupus familiaris; settings: dog; outline: as §2
# [44] = target: Beta-2 adrenergic receptor (Cavia porcellus) (UniProt Q8K4Z4); test: In Vitro evaluation for […] selectivity in guinea pig; outline: as §3
# [45] = Time in which 1/2 of the initial amount disappeared in canine liver (44); assay type: ADME, […], Canis lupus familiaris; settings: dog; outline: as §2
# [46] = species on record: Canis familiaris; test: Percent inhibition of isoproterenol induced tachycardia at a dose of 3.3 microg (3-h infusion period); assay type: functional, Canis lupus familiaris
# [47] = species on record: Canis familiaris; test: Time taken for 80% recovery at a dose of 3.3 microg (3-h infusion period); assay type: functional, organism-based; settings: Canis lupus familiaris
# [48] = species on record: Canis familiaris; test: Percent inhibition of isoproterenol induced tachycardia at a dose of 36 microg (3-h infusion period); assay type: functional, Canis lupus familiaris
# [49] = species on record: Canis familiaris; test: Time taken for 80% recovery at a dose of 36 microg (3-h infusion period); assay type: functional, organism-based; settings: Canis lupus familiaris
# [50] = Time in which 1/2 of the initial amount disappeared in human blood; assay type: ADME, organism-based; outline: as §2
# [51] = species on record: Canis familiaris; test: Percent inhibition of isoproterenol induced tachycardia at a dose of 0.59-1.26 microg (3-h infusion period); assay type: functional, Canis lupus familiaris
# [52] = species on record: Canis familiaris; test: Time taken for 80% recovery at a dose of 0.59-1.26 microg (3-h infusion period); assay type: functional, organism-based; settings: Canis lupus familiaris
# Beta-2 adrenergic receptor (Cavia porcellus), sequence (Q8K4Z4 whole entry, looked up): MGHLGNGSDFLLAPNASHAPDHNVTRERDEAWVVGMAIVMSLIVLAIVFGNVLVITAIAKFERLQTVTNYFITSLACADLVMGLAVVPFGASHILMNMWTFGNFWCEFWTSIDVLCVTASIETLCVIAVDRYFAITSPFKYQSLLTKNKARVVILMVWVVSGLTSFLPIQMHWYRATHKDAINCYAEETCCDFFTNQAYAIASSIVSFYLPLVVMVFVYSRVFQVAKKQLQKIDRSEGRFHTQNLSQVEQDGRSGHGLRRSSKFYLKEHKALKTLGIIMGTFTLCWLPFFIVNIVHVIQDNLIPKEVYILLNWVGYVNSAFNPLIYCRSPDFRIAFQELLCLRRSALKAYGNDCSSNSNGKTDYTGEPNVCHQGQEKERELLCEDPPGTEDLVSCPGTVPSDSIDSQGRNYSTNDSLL
SMILES,pA2 [1],pA2 [2],half-life [6],half-life [7],half-life [14],Selectivity [5],also measured
CC(C)NCC(O)COC(=O)c1ccc2ccccc2c1 (stereo unspecified),6.4,6.6,,,,-2,Recovery time [3]: > 60 min; Inhibition [4]: 54%
CC(C)(CNC(N)=O)NCC(O)COC(=O)c1ccccc1F (stereo unspecified) [FLESTOLOL],8.1,8.4,15 min,2.5 min,,-2,Inhibition [12]: 49%; Recovery time [13]: 21 min
CC(C)NCC(O)COC(=O)c1ccccc1 (stereo unspecified),6.3,7.2,6.8 min,8 min,2.3 min,-7,Recovery time [15]: 26 min; Inhibition [16]: 63%
CC(C)(C)NCC(O)COC(=O)c1ccc([N+](=O)[O-])cc1Cl (stereo unspecified),6.6,6.5,,,,1,Inhibition [19]: 85%; Recovery time [20]: > 60 min
CC(C)NCC(O)COc1cccc2ccccc12 (stereo unspecified) [PROPRANOLOL],,,> 180 min,,,,Inhibition [26]: 68%
COc1ccc(CCNCC(O)COC(=O)c2ccccc2F)cc1OC (stereo unspecified),6.1,5.7,,,,2.5,remaining at 18 h [27]: 35%; Recovery time [30]: > 60 min; Inhibition [31]: 48%
CC(=O)NCC(C)(C)NCC(O)COC(=O)c1ccccc1F (stereo unspecified),,,7.5 min,,,,Recovery time [34]: 35 min; Inhibition [35]: 61%
CC(C)(C)NCC(O)COC(=O)c1ccc(O)cc1 (stereo unspecified),7.4,6.5,> 180 min,> 180 min,56 min,9,Inhibition [38]: 71%; Recovery time [39]: > 60 min
CC(C)(CNC(=O)C1CCCCC1)NCC(O)COC(=O)c1ccccc1F (stereo unspecified),7.7,7.2,,,,3,Inhibition [40]: 61%; Recovery time [41]: 12 min
CC(C)C(=O)NCC(C)(C)NCC(O)COC(=O)c1ccccc1F (stereo unspecified),,,20 min,3.5 min,,,Inhibition [46]: 62%; Recovery time [47]: 22 min
CCOC(=O)NCC(C)(C)NCC(O)COC(=O)c1ccccc1F (stereo unspecified),7.1,7,8 min,1 min,,1,Inhibition [48]: 49%; Recovery time [49]: 8 min
CC(C)(C)NCC(O)COC(=O)c1ccc(F)cc1 (stereo unspecified),7.3,8,16 min,66 min,,-5,half-life [50]: 11.5 min
CC(C)NCC(O)COC(=O)c1ccc(N)cc1 (stereo unspecified),6.7,6.6,> 180 min,> 180 min,60 min,1,Inhibition [51]: 80%; Recovery time [52]: > 60 min

# The next lines start with results.
pA2 [1],pA2 [2],half-life [6],half-life [7],half-life [14],SMILES,Selectivity [5],also measured
7.1,8,41 min,31 min,,CC(C)(C)NCC(O)COC(=O)c1ccccc1O (stereo unspecified),-9,Inhibition [8]: 73%; Recovery time [9]: > 60 min
6.6,7.1,,,,CCCOc1ccccc1C(=O)OCC(O)CNC(C)C (stereo unspecified),,Recovery time [10]: > 60 min; Selectivity [11]: -3.5
7.4,8.1,6 min,25 min,,CC(C)(CNC(=O)Cc1ccccc1)NCC(O)COC(=O)c1ccccc1F (stereo unspecified),-5,Inhibition [17]: 68%; Recovery time [18]: 19 min
8.5,,,,,CC(C)(CNC(=O)N1CCOCC1)NCC(O)COC(=O)c1ccccc1F (stereo unspecified),2,pA2 [21]: 8.2; Inhibition [22]: 81%; Recovery time [23]: > 60 min
7,7.9,15 min,,,CC(C)(CNS(=O)(=O)c1ccccc1)NCC(O)COC(=O)c1ccccc1F.O=C(O)C(=O)O (stereo unspecified),1,Inhibition [24]: 43%; Recovery time [25]: 6 min
6.8,8,30 min,10 min,1.6 min,CC(C)(C)NCC(O)COC(=O)c1ccccc1F (stereo unspecified),-16,remaining at 18 h [27]: 98%; Inhibition [28]: 60%; Recovery time [29]: 17 min
6.8,7.7,7.3 min,20 min,5.3 min,CC(C)(C)NCC(O)COC(=O)c1ccccc1 (stereo unspecified),-8,remaining at 18 h [27]: 99%; Inhibition [32]: 65%; Recovery time [33]: > 60 min
,7.1,7 min,,1.7 min,CC(C)NCC(O)COC(=O)c1ccccc1F (stereo unspecified),,remaining at 18 h [27]: 83%; half-life [36]: 4 min; Recovery time [37]: 25 min
6.2,6.3,,,,CC(C)(C)NCC(O)COC(=O)c1ccc(C=O)cc1 (stereo unspecified),,half-life [42]: 14 min; half-life [43]: 1 min; Selectivity [44]: 1
,,28 min,,1.7 min,CC(C)NCC(O)COC(=O)c1ccccc1Cl (stereo unspecified),,remaining at 18 h [27]: 92%; half-life [45]: 12 min
